According to ChEMBL document CHEMBL1124999, “3-Phenyl analogues of 2-[[[2-(2,6-dimethoxyphenoxy)ethyl]amino]-methyl]-1,4-benzodioxan (WB 4101) as highly selective alpha 1-adrenoceptor antagonists” (J Med Chem, 1990):

Legend:
[1] = Selectivity ratio (alpha1/alpha2) of the compound
Outline: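 α1/α2 selectivity is the antilog of the difference between pA2 at α1- and α2-adrenoreceptors. Each pA2 comes from Schild plots against norepinephrine (α1) or clonidine (α2).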

[2] = target: T1, Adrenergic receptor alpha-1 (Rattus norvegicus, UniProt P15823+P23944+P43140); test: pIC50 value was measured in Alpha-1 adrenergic receptor against norepinephrine in rat vas deferens.
T1 sequence (P15823 whole entry): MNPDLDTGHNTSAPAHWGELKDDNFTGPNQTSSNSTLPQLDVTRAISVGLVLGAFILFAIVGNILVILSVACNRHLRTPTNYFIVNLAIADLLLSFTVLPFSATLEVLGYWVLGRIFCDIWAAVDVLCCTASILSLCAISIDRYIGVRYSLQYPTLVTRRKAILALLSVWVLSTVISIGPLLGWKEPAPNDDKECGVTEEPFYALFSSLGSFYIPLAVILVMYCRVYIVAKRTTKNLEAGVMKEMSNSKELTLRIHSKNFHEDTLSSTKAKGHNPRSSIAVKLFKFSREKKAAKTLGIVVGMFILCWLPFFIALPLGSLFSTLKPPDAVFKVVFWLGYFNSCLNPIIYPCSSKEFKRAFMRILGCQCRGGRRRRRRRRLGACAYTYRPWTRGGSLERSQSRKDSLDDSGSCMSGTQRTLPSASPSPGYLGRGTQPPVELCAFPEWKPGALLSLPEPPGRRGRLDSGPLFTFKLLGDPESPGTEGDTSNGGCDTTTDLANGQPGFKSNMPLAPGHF
T1 sequence (P23944 whole entry): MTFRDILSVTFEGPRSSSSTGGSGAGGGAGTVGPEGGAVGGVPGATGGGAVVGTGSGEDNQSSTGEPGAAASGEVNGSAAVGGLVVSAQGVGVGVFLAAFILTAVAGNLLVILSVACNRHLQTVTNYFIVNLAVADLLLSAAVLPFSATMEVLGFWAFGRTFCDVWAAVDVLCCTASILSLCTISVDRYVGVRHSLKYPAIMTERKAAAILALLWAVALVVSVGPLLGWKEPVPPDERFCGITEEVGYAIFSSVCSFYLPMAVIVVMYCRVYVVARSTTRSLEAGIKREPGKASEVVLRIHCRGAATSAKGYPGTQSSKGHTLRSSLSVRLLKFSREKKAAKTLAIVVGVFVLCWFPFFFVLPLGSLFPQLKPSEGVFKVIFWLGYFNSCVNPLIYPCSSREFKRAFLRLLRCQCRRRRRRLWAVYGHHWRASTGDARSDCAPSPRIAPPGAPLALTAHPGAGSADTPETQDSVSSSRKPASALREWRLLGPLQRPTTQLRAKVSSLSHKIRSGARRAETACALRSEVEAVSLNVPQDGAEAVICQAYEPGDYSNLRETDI
T1 sequence (P43140 whole entry): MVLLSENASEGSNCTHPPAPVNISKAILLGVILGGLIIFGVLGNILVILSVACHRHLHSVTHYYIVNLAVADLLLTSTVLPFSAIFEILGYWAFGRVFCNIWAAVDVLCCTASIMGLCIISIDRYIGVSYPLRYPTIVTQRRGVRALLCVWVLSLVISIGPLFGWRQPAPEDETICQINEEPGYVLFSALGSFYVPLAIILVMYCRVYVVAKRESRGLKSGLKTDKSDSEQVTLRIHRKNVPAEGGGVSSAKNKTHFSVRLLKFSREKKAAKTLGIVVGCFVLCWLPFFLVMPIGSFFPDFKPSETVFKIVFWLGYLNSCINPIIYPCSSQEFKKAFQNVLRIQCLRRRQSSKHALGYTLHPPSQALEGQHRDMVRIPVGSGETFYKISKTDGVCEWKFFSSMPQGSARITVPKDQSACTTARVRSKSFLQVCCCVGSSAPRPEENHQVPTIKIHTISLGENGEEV

[3] = target: T2, Adrenergic receptor alpha-2 (Rattus norvegicus, UniProt P22086+P19328+P22909); test: pA2 value was measured in Alpha-2 adrenergic receptor against clonidine in rat vas deferens.
T2 sequence (P22086 whole entry): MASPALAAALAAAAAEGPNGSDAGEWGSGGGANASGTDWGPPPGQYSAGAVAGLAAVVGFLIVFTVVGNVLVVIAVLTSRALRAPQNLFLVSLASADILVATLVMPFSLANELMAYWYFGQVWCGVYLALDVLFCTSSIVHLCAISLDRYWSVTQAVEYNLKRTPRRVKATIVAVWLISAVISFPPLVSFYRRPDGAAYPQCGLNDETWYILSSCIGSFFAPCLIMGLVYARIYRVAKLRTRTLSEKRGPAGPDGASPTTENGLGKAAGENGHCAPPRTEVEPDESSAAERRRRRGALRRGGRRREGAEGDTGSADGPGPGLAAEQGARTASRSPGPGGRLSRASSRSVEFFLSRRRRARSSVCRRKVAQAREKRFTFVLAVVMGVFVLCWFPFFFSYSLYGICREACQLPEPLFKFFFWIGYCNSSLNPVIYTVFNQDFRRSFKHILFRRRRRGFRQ
T2 sequence (P19328 whole entry): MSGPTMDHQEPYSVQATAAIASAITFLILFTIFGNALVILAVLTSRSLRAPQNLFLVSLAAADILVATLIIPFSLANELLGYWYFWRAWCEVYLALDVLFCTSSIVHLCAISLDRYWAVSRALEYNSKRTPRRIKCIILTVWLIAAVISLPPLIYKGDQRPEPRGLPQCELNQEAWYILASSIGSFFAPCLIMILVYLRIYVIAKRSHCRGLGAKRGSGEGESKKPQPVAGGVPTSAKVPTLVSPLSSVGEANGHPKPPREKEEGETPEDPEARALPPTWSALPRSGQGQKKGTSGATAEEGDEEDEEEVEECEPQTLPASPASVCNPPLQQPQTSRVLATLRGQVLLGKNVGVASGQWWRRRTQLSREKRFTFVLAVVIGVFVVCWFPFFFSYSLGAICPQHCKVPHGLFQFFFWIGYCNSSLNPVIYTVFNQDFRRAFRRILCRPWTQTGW
T2 sequence (P22909 whole entry): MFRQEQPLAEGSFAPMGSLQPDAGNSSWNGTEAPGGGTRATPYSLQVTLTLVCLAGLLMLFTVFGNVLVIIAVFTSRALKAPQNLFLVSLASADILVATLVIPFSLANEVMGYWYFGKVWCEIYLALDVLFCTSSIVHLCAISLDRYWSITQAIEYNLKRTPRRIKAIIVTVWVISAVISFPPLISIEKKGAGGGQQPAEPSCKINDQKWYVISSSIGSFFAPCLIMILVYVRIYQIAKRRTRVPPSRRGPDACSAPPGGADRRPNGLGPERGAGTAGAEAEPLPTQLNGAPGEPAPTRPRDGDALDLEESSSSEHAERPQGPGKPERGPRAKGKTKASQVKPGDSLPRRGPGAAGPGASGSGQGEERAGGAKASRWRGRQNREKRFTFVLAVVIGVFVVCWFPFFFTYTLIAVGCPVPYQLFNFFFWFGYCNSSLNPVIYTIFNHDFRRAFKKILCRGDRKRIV
Outline: (§1)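 Schild analysis with slope constrained to -1.0. Log(DR−1) was measured at three antagonist concentrations for α1 (norepinephrine) and four for α2 (clonidine), each tested at least five times. DR is the agonist ED50 with antagonist divided by that without. Curve parallelism was checked by linear regression (p < 0.05). Values are ± standard error of estimate.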

[4] = target: T1, Adrenergic receptor alpha-1; test: pA2 value was measured in Alpha-1 adrenergic receptor against norepinephrine in rat vas deferens.; outline: as §1
[5] = target: T2, Adrenergic receptor alpha-2; test: pA2 value was measured in aAlpha-2 adrenergic receptor against clonidine in rat vas deferens.; outline: as §1

Selectivity ratio [1] | pIC50 [2] | pA2 [3] | pA2 [4] | pA2 [5] | Compound
6 | 5.29 | 4.49 | – | – | COc1cccc(OC)c1OCCNC[C@H]1Oc2ccccc2O[C@H]1c1ccccc1
23400 | – | 4.22 | 8.59 | – | COc1cccc(OC)c1OCCNC[C@H]1Oc2ccccc2O[C@@H]1c1ccccc1
2630 | – | 4.85 | 8.27 | – | COc1cccc(OC)c1OCCNC[C@H]1C(=O)c2ccccc2O[C@@H]1c1ccccc1
– | – | – | 9.3 | 6.4 | COc1cccc(OC)c1OCCNC[C@H]1Oc2ccccc2OC1c1ccccc1 (stereo partly specified)
